The EternaBench riboswitch data

System: MS2 coat protein
Assay: apparent Kd, MS2 coat protein; higher = weaker binding; RNA-MaP array; FMN 200 µM where present
How it was run: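 Stalled E. coli RNA polymerase transcribed each design on Illumina sequencing-chip clusters. The clusters were titrated with SNAP-549-labelled MS2 coat protein, starting at 0.7 or 1.5 nM and doubling up to 3 µM, first without ligand and then with constant ligand, in 100 mM Tris-HCl pH 7.5, 80 mM KCl, 4 mM MgCl2, BSA, DTT, yeast tRNA and Tween-20. Green signal was normalised to red-channel RNA signal and to the control-cluster median Fmax. The apparent Kd is the median of filtered binding-curve fits made for each cluster.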

[1] = designed as: OFF switch for flavin mononucleotide, no ligand
[2] = ligand present: flavin mononucleotide, designed as: OFF switch for flavin mononucleotide
[3] = designed as: ON switch for flavin mononucleotide, no ligand
[4] = ligand present: flavin mononucleotide, designed as: ON switch for flavin mononucleotide

| Sequence | apparent Kd [1] [nM] | apparent Kd [2] [nM] | apparent Kd [3] [nM] | apparent Kd [4] [nM] |
| --- | --- | --- | --- | --- |
| UAAAUGUGAGGAUAUUCGAUGAACUCGGAGACGAGUUUAUCGGAGAAGGCACAUGAGGAUCACCCAUGUUCCUU | 22.3 | 225 |  |  |
| UAAGGGUAAUGAGGAUAUAACGGGUGACAUGAGGAUCACCCAUGUGGUUUGUUAUGGUCGAGCCGUUAGAAGGCAUUGUAAGCA | 1070 | 1120 |  |  |
| UAAGUUGAGGAGAAGGGAGCACAUGAGGAUCACCCAUGUGGUUCUUUGUGCUCAGGAUAUCCAUGGAGCUCCGUCGAGUUCCAG | 56.7 | 16.6 |  |  |
| UAAUAAUAAUAAUAAUGGACGAUACAUGAGGAUCACCCAUGUAAGGAUAUGCAGUGGAAUACACUGCAGAAGGUACAUACGUCC | 15.7 | 23 |  |  |
| UAAUAAUAAUGAGGAUAUAUACAACAUGAGGAUCACCCAUGUACCCAUGUAGUAGAAGGCAUAUUUUUUGUUAAUAACAUAACU |  |  | 53.8 | 32.1 |
| UAAUAUUUAUGAUAUUAUUACAUUAGAAGGCUAUACAUGUGGAUACAUGAGGAUCACCCAUGUAUAGAGGAUAUAGACAUAUAU | 357 | 537 |  |  |
| UAAUCGUUGCAGAAGGUUAUUAUUAUAACGUGACACUUAACAUGAGGAUCACCCAUGUUUUUUAUGAAGGAUAUGCAACGGUAG | 7.07 | 7.29 |  |  |
| UAAUGUAUAUAGGAUAUCUAGCUGGAUACAGCUAGAGAAGGAUGUACAUGAGGAUCACCCAUGUAAAUCUCAAU | 18.3 | 31.2 |  |  |
| UAAUUUAUACAGAAGGGAAACAUGAGGAUCACCCAUGACAUGAGGAUCACCCAUGUUUAAUUAUUUCAGGAUAUGUAAAAUAAU |  |  | 159 | 70.5 |
| UACAGCUUGACAGGAUAUACAUCACUGCGAAAGCAGUGUAUCUUAAUAACAUGAGGAUCACCCAUGUAGAAGGGUCGAGCUGUA | 19.8 | 35.9 |  |  |
| UACAGCUUGACAGGAUAUACAUGACUGCGAAAGCAGUCUAUCUUAAUAACAUGAGGAUCACCCAUGUAGAAGGGUCGAGCUGUA | 17.6 | 27 |  |  |
| UACAUGAGGAUCACCCAUGUUUUGUCGUGUAUGGUAUUUAUCUAGGAUAUCAAUCUAUUAAUUUAUGAGAAGGAGAAUAUUAAU | 35.5 | 39.7 |  |  |
| UACAUGAGGAUCACCCAUGUUUUGUCGUGUAUGGUAUUUAUCUAGGAUAUCAAUGUAUUUAUUUAUGAGAAGGAGAAUAUUAAU | 41.1 | 39.3 |  |  |
| UACAUGAGGAUCACCCAUGUUUUGUCGUGUAUGGUAUUUAUCUAGGAUAUCAUUUUAUCUAGUUAUGAGAAGGAGAAUAUUAAU | 36.6 | 29.9 |  |  |
| UACAUGUGAGGAUAUGUACGAGGCCCUGACGGGUCUCGCAGGCAGAAGGCACAUGAGGAUCACCCAUGUGACCG | 24.7 | 96.6 |  |  |
| UACAUUACUUAGAAGGGAUAUAUAUAAUUUUAGUCAGGAUAUAGAUACAAUACAACAUGAGGACAUGAGGAUCACCCAUGUAUU |  |  | 17.9 | 13.4 |
| UACCUACAUGAGGAUCACCCAUGUCAGGAUAUGUGCUGAGACGACAUCGACUUUCAGCGUAGAAGGGACCAGGG | 24.4 | 46.5 |  |  |
| UACCUAUUUAUGGUAUUUCAAUAUGAGGAUAUCAUUUAUUUAUACAUGAGGAUCACCCAUGUUACUGAGAAGGCAUAUUUAAUA |  |  | 11.4 | 6.01 |
| UACGUACAGAAGUACUCCGGGUCCAGAAGGGACAUGAGGAUCACCCAUGUACCGUUGAUUGCUUGUCAGGAUAUGGACCCGGCC | 7.29 | 28.5 |  |  |
| UACGUUAUACGCAACAUGAGGAUCACCCAUGUUAGCCGAUCACAGGAUAUGUUGGAGCCGGUCGGACAGAAGGGUGAGUUUGCU |  |  | 47.9 | 43.3 |
| UACUACGCAGGAUAUACAUGAGGAUCACCCAUGUGUCUGCGAUAGGCACGUGAUAUCCGUAGAAGGGUGUAGAU | 30.4 | 79.5 |  |  |
| UACUCGUGUGAGAAGGGACGUAUCUCCAUGAGGGCAGGGCUAUUAGAGAAGUCAGGAUAUCACAUGAGGAUCACCCAUGUGACG | 8.26 | 10.8 |  |  |
| UAGAACCUAGGAUAUACUUGGACCACUAAUGCACAGAUAUAACAUGAGGAUCACCCAUGUAGAAGGAGGAGUAA | 40.4 | 32.4 |  |  |
| UAGAAGUCAGGAUAUGCUGCUCGUCACUUGCGUGAUGAGUAGCAGAAGGGACAUGAGGAUCACCCAUGUAAAGA | 57.4 | 79.9 |  |  |
| UAGAUACAUGAGGAUCACCCAUGUGAGGAUAUCGUUUGUACUAAUCUUUUAGUAUUUUCGAGAAGGCACAUAUA | 73.9 | 183 |  |  |
| UAGAUGGGAGGAUAUACGUAGAUGCAGGUUCGUGUGGUGCUACAUGAGGAUCACCCAUGUAGAAGGCCCGUCUU | 14.8 | 48.9 |  |  |
| UAGAUGGGAGGAUAUACGUAGAUGCAGGUUCGUGUGGUUCUACAUGAGGAUCACCCAUGUAGAAGGCCCGUCUU | 16.6 | 27.5 |  |  |
| UAGGUUUGUAGUUACAUCCCUACACAGGAUAUGGGUAGUUACAUGAGGAUCACCCAUGUUCGAACUCAGAAGGGUGGAUCGUUA |  |  | 170 | 13.8 |

| Sequence | apparent Kd [1] [nM] | apparent Kd [2] [nM] | apparent Kd [3] [nM] | apparent Kd [4] [nM] |
| --- | --- | --- | --- | --- |
| UAGUAGGUAGGAUAUACAUGGAUAUACAUUCAUGUGGACCUACAUGAGGAUCACCCAUGUAGAAGGACCUACUA | 38.1 | 88.9 |  |  |
| UAGUAUAAGGGCAUUACACAUGAGGAUCACCCAUGUACGUUAGAGGAUAUGCAUUACAGUUGAACGUAGAAGGUUAGAGAAGGG | 73.6 | 80.3 |  |  |
| UAUAAAACAUAGGAUAUCGAAAUUAUCAUUUAACGAGAAGGAUGAACAUGAGGAUCACCCAUGUGGUAUCAUGG | 392 | 518 |  |  |
| UAUACACAUGAGGAUCACCCAUGUGAGGAUAUGUACAACAACCCGACGGUGUUGUUGUACAGAAGGCACAAAUA | 80.2 | 59.8 |  |  |
| UAUAUAAUAAGAGCUGGAAACUCAACAUGAGGAUCACCCAUGUAGGAUAUCAGCACGAUAAGUGCUGAGAAGGACAACCAGCUC | 19.9 | 23.3 |  |  |
| UAUAUAUAGUAAGGAUAUGUAAUUAGUUUAUAAACAGAAGGUACUGACAUGAGGAUCACCCAUGUUUUAGUGUGGGCAUGUAGA | 87.7 | 134 |  |  |
| UAUAUAUAGUAAGGAUAUGUAAUUAUUUUAUAGACAGAAGGUACUGACAUGAGGAUCACCCAUGUUUUAGUGUGGGCAUGUAGA | 85.2 | 130 |  |  |
| UAUAUAUAGUAAGGAUAUGUAAUUAUUUUAUCAACAGAAGGUACUGACAUGAGGAUCACCCAUGUUUUAGUGUGGGCAUGUAGA | 87.9 | 111 |  |  |
| UAUAUGUCAGGAUAUUAGUUGUGUUAGAAUUUAACUUCUGCUGAGAAGGGACAUGAGGAUCACCCAUGUUCCUC | 15.9 | 21.2 |  |  |
| UAUCAAUUUAUGGGAUUAGAUUAUGAGGAUAUCAUUUUUUUAUACAUGAGGAUCACCCAUGUUUCUGAGAAGGCAUAAUUAAUA |  |  | 16.9 | 6.29 |
| UAUGACAUGAGGAUCACCCAUGUCAGCGAGAAAUGAGAGUCACAGGAUAUGUUUUCGGCCGGCAGACAGAAGGGUGACCCUGAG |  |  | 10.9 | 7.02 |
| UAUGUGUCAGGAUAUUAGUAGUAUAUAGAUAUAUAUAUUACUGAGAAGGGACAUGAGGAUCACCCAUGUACCUU | 16.5 | 19.1 |  |  |
| UAUUACAGAUAAGGAUAUUGACAUGAGGAUCACCCAUGUAUUUGGGAAUGUUUACUGAAUUCUUACGAGAAGGUAUACGUACUU | 128 | 98.7 |  |  |
| UAUUAGCUAGGAUAUACAUGAGGAUCACCCAUGUCACGGGUCCACUCAUCCUAUGCGUGUAGAAGGAGCGACCC | 22.9 | 26.6 |  |  |
| UAUUAUUUGGAGAAGGACAUGAGGAUCACCCAUGUCGCCGGGCCCGGGAAACCGGGCCCGGCCAUGUAGGAUAUCCGGGUGGUA | 12.7 | 13.6 |  |  |
| UAUUCGUUCUAGAAGGUGCAUUUGUUAAACAUGCAAGGAUAUAGACAUGAGGAUCACCCAUGUCUAUGAGACAUCGGCCUCCUU | 7.15 | 24.9 |  |  |
| UAUUUAAUCAUAGGAUAUAGUGUGUAAUUUGGACUAGAAGGAUGAAACAUGAGGAUCACCCAUGUGGUAAAUGGGAUACAUUCC |  |  | 73.5 | 94.5 |
| UAUUUAUAAUAUUUUAACAUGAGGAUCACCCAUGUCGCUAGACAGGAUAUAUUUUAUUUGUUUAAGUAGAAGGGUCGUAGAUUU |  |  | 166 | 138 |
| UCAAAUACUGAGGAUAUAACGACUGAAUCCGCGUUAGAAGGUAGUACAUGAGGAUCACCCAUGUCAACCAGAGG |  | 18.7 |  |  |
| UCAAGUAUGUAGGAUAUCGAUGUCUGCGGACAUCGAGAAGGACGUACAUGAGGAUCACCCAUGUAACUUGCAUG | 107 | 79.4 |  |  |
| UCAAUCACUGGAGGAUAUGUACUAAUUUGCGGUUCCUCGAUAUCUCACAUGAGGAUCACCCAUGUACAGAAGGCUAGUCGGAAA | 783 | 99.7 |  |  |
| UCACGGCAUGUAGGAUAUGCAUAGCAUUGCUAUGCAGAAGGACAUGAGGAUCACCCAUGUAUGUAUUCCAUACUAUUCCCGUGU | 7.42 | 14.8 |  |  |
| UCACGGGACUGAGGAUAUACAUGAACUAUUUUUGUAGAAGGCAGAAUGUUAGAUUAUACACUAAACAUGAGGAUCACCCAUGUU | 19.1 | 16.1 |  |  |
| UCACGGGAUUGAGGAUAUAUAUUAAUUUUUACAAUAGAAGGCAAAUUGUUAGAUUAUUCACUAUACAUGAGGAUCACCCAUGUU | 23.6 | 21.7 |  |  |
| UCACGGUAUGUAGGAUAUGCAUAGCAUUGCUAUGCAGAAGGACAUGAGGAUCACCCAUGUAUGUAUUCCAUACAAAUCCCGUGU | 5.68 | 5.58 |  |  |
| UCACUCAAGUUAGGAUAUGGAUCGGAAAACGAUCCAGAAGGAACAUGGGAACAUGAGGAUCACCCAUGUUCCAGAAACGAGUGA |  |  | 413 | 155 |
| UCAGGCUUCGAGAAGGACAUGAAUCGUAGCAUUGCUACGAUGAAACAUACAUGAGGAUCACCCAUGUAGGAUAUCGGAGUCUGC | 5.14 | 5.55 |  |  |
